According to ChEMBL document CHEMBL4715748, “Synthesis and biological investigation of new equatorial (β) stereoisomers of 3-aminotropane arylamides with atypical antipsychotic profile” (Bioorg Med Chem, 2016):
pKi: −log10 of the molar value.

Key:
Mus musculus [1] = assay: Effect on 8-OH-DPAT-induced hypothermia in Swiss albino mouse assessed as change in rectal body temperature at 20 mg/kg, ip pretreated with compound for 45 mins followed by 8-OH-DPAT challenge and measured after 60 min by thermometer (reference value: -0.66 to -0.5 degreeC); format: functional, organism-based; conditions: time 105.0 min
Mus musculus [2] = assay: Effect on 8-OH-DPAT-induced hypothermia in Swiss albino mouse assessed as change in rectal body temperature at 10 mg/kg, ip pretreated with compound for 45 mins followed by 8-OH-DPAT challenge and measured after 45 min by thermometer (reference value: -1.04 to -0.78 degreeC); format: functional, organism-based; conditions: time 90.0 min
[3] = Effect on body temperature in Swiss Albino mouse assessed as rectal body temperature at 20 mg/kg, ip measured after 120 mins by thermometer (reference value: 0.15 to 1.11 degreeC); format: ADME, organism-based; conditions: in vivo, 2 h
[4] = Effect on body temperature in Swiss Albino mouse assessed as rectal body temperature at 20 mg/kg, ip measured after 30 mins by thermometer (reference value: 0.16 to 0.33 degreeC); format: ADME, organism-based; conditions: in vivo, 0.5 h
Mus musculus [5] = assay: Effect on 8-OH-DPAT-induced hypothermia in Swiss albino mouse assessed as change in rectal body temperature at 20 mg/kg, ip pretreated with compound for 45 mins followed by 8-OH-DPAT challenge and measured after 30 min by thermometer (reference value: -1.36 to -1.12 degreeC); format: functional, organism-based; conditions: time 75.0 min
Mus musculus [6] = assay: Effect on 8-OH-DPAT-induced hypothermia in Swiss albino mouse assessed as change in rectal body temperature at 10 mg/kg, ip pretreated with compound for 45 mins followed by 8-OH-DPAT challenge and measured after 15 min by thermometer (reference value: -1.82 to -1.66 degreeC); format: functional, organism-based; conditions: time 60.0 min
[7] = Effect on body temperature in Swiss Albino mouse assessed as rectal body temperature at 10 mg/kg, ip measured after 120 mins by thermometer (reference value: 0.15 to 1.11 degreeC); format: organism-based; conditions: in vivo, 2 h
Mus musculus [8] = assay: Antipsychotic activity Swiss Albino mouse assessed as inhibition of DOI-induced head twitching by measuring number of episodes at 2.5 mg/kg, ip administered 30 mins prior to DOI stimulation (reference value: 19.63 to 19.88); format: functional; conditions: 0.5 h
Outline: (§1)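 Male Albino Swiss mice (24–28 g) were habituated to sawdust-lined cages 20 min before the first treatment. Compounds were suspended in 1% aqueous Tween 80 and given i.p. 30 min before (±)-DOI, 2.5 mg/kg i.p. in aqueous solution. Head twitches were counted blind over 20 min, n=8 per group, mean ± SEM, one-way ANOVA with Dunnett's test.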

Mus musculus [9] = assay: Effect on 8-OH-DPAT-induced hypothermia in Swiss albino mouse assessed as change in rectal body temperature at 20 mg/kg, ip pretreated with compound for 45 mins followed by 8-OH-DPAT challenge and measured after 45 min by thermometer (reference value: -1.04 to -0.78 degreeC); format: functional, organism-based; conditions: time 90.0 min
[10] = Effect on body temperature in Swiss Albino mouse assessed as rectal body temperature at 10 mg/kg, ip measured after 90 mins by thermometer (reference value: 0.18 to 0.63 degreeC); format: ADME, organism-based; conditions: in vivo, 1.5 h
D(2) dopamine receptor = D(2) dopamine receptor (Rattus norvegicus, UniProt P61169); assay: Displacement of [3H] Spiperone from rat striatum dopamine D2 receptor measured after 30 mins by liquid scintillation counter method
D(2) dopamine receptor, sequence (P61169 whole entry): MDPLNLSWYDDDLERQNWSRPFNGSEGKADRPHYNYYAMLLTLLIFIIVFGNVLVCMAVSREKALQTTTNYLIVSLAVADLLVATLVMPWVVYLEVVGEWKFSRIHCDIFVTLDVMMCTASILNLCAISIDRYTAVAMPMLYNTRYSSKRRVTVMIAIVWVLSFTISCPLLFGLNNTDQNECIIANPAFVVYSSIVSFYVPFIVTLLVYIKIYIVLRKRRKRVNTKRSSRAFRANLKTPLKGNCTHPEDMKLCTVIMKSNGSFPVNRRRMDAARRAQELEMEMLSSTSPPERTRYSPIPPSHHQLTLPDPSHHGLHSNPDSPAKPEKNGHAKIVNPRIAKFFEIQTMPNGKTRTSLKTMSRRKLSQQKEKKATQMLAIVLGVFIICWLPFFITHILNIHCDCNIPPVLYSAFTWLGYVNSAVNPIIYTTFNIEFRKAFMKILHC
Outline: (§2)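 Competition binding in rat brain tissue membranes against D2, 5-HT1A and 5-HT2A sites; Ki reported as mean ± S.E.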

[11] = Effect on body temperature in Swiss Albino mouse assessed as rectal body temperature at 20 mg/kg, ip measured after 90 mins by thermometer (reference value: 0.18 to 0.63 degreeC); format: ADME, organism-based; conditions: in vivo, 1.5 h
Mus musculus [12] = assay: Antipsychotic activity Swiss Albino mouse assessed as inhibition of DOI-induced head twitching by measuring number of episodes at 5 mg/kg, ip administered 30 mins prior to DOI stimulation (reference value: 19.63 to 19.88); format: functional; conditions: 0.5 h; outline: as §1
[13] = target: T1, 5-hydroxytryptamine receptor 1A (Rattus norvegicus, UniProt P19327); assay: Displacement of [3H]-8-OH-DPAT from rat cerebral cortex 5HT1A receptor measured after 15 mins by liquid scintillation counter method
T1 sequence (P19327 whole entry): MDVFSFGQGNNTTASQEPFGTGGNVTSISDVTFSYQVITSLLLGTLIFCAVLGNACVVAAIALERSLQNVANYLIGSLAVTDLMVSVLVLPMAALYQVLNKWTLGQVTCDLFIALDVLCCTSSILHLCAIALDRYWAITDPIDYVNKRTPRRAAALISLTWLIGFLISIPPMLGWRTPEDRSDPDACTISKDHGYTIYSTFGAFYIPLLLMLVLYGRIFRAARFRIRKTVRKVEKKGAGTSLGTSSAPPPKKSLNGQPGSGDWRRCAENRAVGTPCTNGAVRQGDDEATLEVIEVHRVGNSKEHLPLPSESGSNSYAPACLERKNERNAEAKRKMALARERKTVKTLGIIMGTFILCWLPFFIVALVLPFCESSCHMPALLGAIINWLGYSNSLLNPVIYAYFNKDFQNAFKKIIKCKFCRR

[14] = target: Dopamine D2 receptor and Serotonin 2a receptor (D2 and 5HT2a) (Rattus norvegicus) (UniProt P61169+P14842); assay: Ratio of pKi for displacement of [3H]-ketanserin from rat cerebral cortex 5HT2A receptor measured after 20 mins by liquid scintillation counter method to pKi for displacement of [3H] Spiperone from rat striatum dopamine D2 receptor measured after 30 mins by liquid scintillation counter method
Dopamine D2 receptor and Serotonin 2a receptor (D2 and 5HT2a) (Rattus norvegicus), sequence (P14842 whole entry, looked up): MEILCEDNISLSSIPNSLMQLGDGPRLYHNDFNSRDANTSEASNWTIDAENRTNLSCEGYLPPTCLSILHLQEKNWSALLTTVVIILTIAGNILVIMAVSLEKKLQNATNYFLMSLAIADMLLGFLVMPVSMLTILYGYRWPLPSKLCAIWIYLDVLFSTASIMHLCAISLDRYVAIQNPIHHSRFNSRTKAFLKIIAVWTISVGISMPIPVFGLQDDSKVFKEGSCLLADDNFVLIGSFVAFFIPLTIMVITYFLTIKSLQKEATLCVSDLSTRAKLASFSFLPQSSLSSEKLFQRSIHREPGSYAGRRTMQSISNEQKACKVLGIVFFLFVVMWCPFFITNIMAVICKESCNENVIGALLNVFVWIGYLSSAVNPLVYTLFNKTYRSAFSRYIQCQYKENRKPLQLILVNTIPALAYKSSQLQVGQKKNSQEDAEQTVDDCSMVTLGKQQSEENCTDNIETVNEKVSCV
Dopamine D2 receptor and Serotonin 2a receptor (D2 and 5HT2a) (Rattus norvegicus), sequence (P61169 whole entry, looked up): as the sequence (P61169 whole entry) above
Outline: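 Ratio of pKi values, 5-HT2A over D2, computed from competition radioligand binding in rat brain tissue.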

Mus musculus [15] = assay: Effect on 8-OH-DPAT-induced hypothermia in Swiss albino mouse assessed as change in rectal body temperature at 20 mg/kg, ip pretreated with compound for 45 mins followed by 8-OH-DPAT challenge and measured after 15 min by thermometer (reference value: -1.82 to -1.66 degreeC); format: functional, organism-based; conditions: time 60.0 min
[16] = Effect on 8-OH-DPAT-induced lower lip retraction in Wistar rat at 10 mg/kg, ip pretreated with compound for 45 mins followed by 8-OH-DPAT challenge and measured after 15 mins (reference value: 2.7 to 2.8); format: functional; conditions: time 60 min, 1 h
[17] = target: 5-hydroxytryptamine receptor 2A (Rattus norvegicus, UniProt P14842); assay: Displacement of [3H]-ketanserin from rat cerebral cortex 5HT2A receptor measured after 20 mins by liquid scintillation counter method; outline: as §2
5-hydroxytryptamine receptor 2A, sequence (P14842 whole entry): as the sequence (P14842 whole entry, looked up) above

[18] = Effect on 8-OH-DPAT-induced lower lip retraction in Wistar rat at 20 mg/kg, ip pretreated with compound for 45 mins followed by 8-OH-DPAT challenge and measured after 15 mins (reference value: 2.7 to 2.8); format: functional; conditions: time 60 min, 1 h
Mus musculus [19] = assay: Effect on 8-OH-DPAT-induced hypothermia in Swiss albino mouse assessed as change in rectal body temperature at 10 mg/kg, ip pretreated with compound for 45 mins followed by 8-OH-DPAT challenge and measured after 60 min by thermometer (reference value: -0.66 to -0.5 degreeC); format: functional, organism-based; conditions: time 105.0 min
Mus musculus [20] = assay: Antipsychotic activity Swiss Albino mouse assessed as inhibition of DOI-induced head twitching by measuring number of episodes at 10 mg/kg, ip administered 30 mins prior to DOI stimulation (reference value: 19.63 to 19.88); format: functional; conditions: 0.5 h; outline: as §1
Mus musculus [21] = assay: Effect on 8-OH-DPAT-induced hypothermia in Swiss albino mouse assessed as change in rectal body temperature at 10 mg/kg, ip pretreated with compound for 45 mins followed by 8-OH-DPAT challenge and measured after 30 min by thermometer (reference value: -1.36 to -1.12 degreeC); format: functional, organism-based; conditions: time 75.0 min
[22] = Half life in pooled human liver microsomes assessed as parent compound remaining at 2.5 uM measured up to 45 mins in presence of NADPH by LC-MS analysis; format: ADME, Microsome
Outline: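 Compound at 2.5 μM (added from 100 μM stock in 50/50 acetonitrile/water) with 1 mg/mL pooled human liver microsomes and 250 μM NADPH in 0.1 M potassium phosphate pH 7.4 at 37 °C after 5-min preincubation. Sampled at 5, 10, 15, 30, 45 min into ice-cold acetonitrile with atropine internal standard; parent quantified by LC-MS (ESI+, [M+H]+); no-NADPH controls; half-time derived.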

[23] = Effect on body temperature in Swiss Albino mouse assessed as rectal body temperature at 10 mg/kg, ip measured after 60 mins by thermometer (reference value: 0.33 to 0.61 degreeC); format: ADME, organism-based; conditions: in vivo, 1 h
[24] = Effect on body temperature in Swiss Albino mouse assessed as rectal body temperature at 10 mg/kg, ip measured after 30 mins by thermometer (reference value: 0.16 to 0.33 degreeC); format: organism-based; conditions: in vivo, 0.5 h
[25] = Effect on body temperature in Swiss Albino mouse assessed as rectal body temperature at 20 mg/kg, ip measured after 60 mins by thermometer (reference value: 0.33 to 0.61 degreeC); format: ADME, organism-based; conditions: in vivo, 1 h

COc1ccccc1CN1C2CCC1CC(NC(=O)c1ccc3ccccc3c1)C2 (stereo not drawn)
deltaT (Mus musculus [1]): -0.65 °C | deltaT (Mus musculus [2]): -1.45 °C | deltaT [3]: -0.26 °C | deltaT [4]: -0.34 °C | deltaT (Mus musculus [5]): -1.37 °C | deltaT (Mus musculus [6]): -1.37 °C | deltaT [7]: 0.26 °C | Activity (Mus musculus [8]): 16.25 | deltaT (Mus musculus [9]): -0.92 °C | deltaT [10]: 0.63 °C | pKi (D(2) dopamine receptor): 7.11 | deltaT [11]: 0.16 °C | Activity (Mus musculus [12]): 12.25 | pKi [13]: 7.08 | Ratio pKi [14]: 0.85 | deltaT (Mus musculus [15]): -1.47 °C | Activity [16]: 2.5 | pKi [17]: 6.04 | Activity [18]: 2 | deltaT (Mus musculus [19]): -1.08 °C | Activity (Mus musculus [20]): 8.25 | deltaT (Mus musculus [21]): -1.77 °C | half-life at 2.5 µM [22]: 41.3 min | deltaT [23]: 0.44 °C | deltaT [24]: 0.23 °C | deltaT [25]: 0.01 °C

COc1ccc(CN2C3CCC2CC(NC(=O)c2ccc4ccccc4c2)C3)cc1 (stereo not drawn)
pKi (D(2) dopamine receptor): 9.22 | pKi [13]: 5.59 | pKi [17]: 6.04

O=C(NC1CC2CCC(C1)N2Cc1ccccc1)c1ccc2ccccc2n1 (stereo not drawn)
pKi (D(2) dopamine receptor): 6.23 | pKi [13]: 7.20 | pKi [17]: 6.30

O=C(NC1CC2CCC(C1)N2Cc1ccc(Cl)cc1)c1ccc2ccccc2c1 (stereo not drawn)
pKi (D(2) dopamine receptor): 9.40 | pKi [13]: 5.60 | pKi [17]: 6.40

COc1cc(C(=O)NC2CC3CCC(C2)N3Cc2ccccc2)nc2ccccc12 (stereo not drawn)
pKi (D(2) dopamine receptor): < 5.00 | pKi [13]: 7.52 | pKi [17]: 6.31

O=C(NC1CC2CCC(C1)N2Cc1ccncc1)c1ccc2ccccc2c1 (stereo not drawn)
pKi (D(2) dopamine receptor): 5.57 | pKi [13]: 5.64 | pKi [17]: 5.95

O=C(NC1CC2CCC(C1)N2Cc1cccc(C(F)(F)F)c1)c1ccc2ccccc2c1 (stereo not drawn)
pKi (D(2) dopamine receptor): 6.66 | pKi [13]: 6.89 | pKi [17]: 6.68

O=C(NC1CC2CCC(C1)N2Cc1ccccc1Br)c1ccc2ccccc2c1 (stereo not drawn)
pKi (D(2) dopamine receptor): 7.64 | pKi [13]: 6.71 | pKi [17]: 6.87

O=C(NC1CC2CCC(C1)N2Cc1ccccc1Cl)c1ccc2ccccc2c1 (stereo not drawn)
deltaT (Mus musculus [1]): -1.53 °C | deltaT (Mus musculus [2]): -0.62 °C | deltaT [3]: 1.39 °C | deltaT [4]: -0.36 °C | deltaT (Mus musculus [5]): -2.12 °C | deltaT (Mus musculus [6]): -0.97 °C | deltaT [7]: 1.34 °C | Activity (Mus musculus [8]): 20 | deltaT (Mus musculus [9]): -2.18 °C | deltaT [10]: 0.84 °C | pKi (D(2) dopamine receptor): 7.46 | deltaT [11]: 0.44 °C | Activity (Mus musculus [12]): 14.75 | pKi [13]: 6.80 | Ratio pKi [14]: 0.86 | deltaT (Mus musculus [15]): -2 °C | Activity [16]: 2.5 | pKi [17]: 6.40 | Activity [18]: 2 | deltaT (Mus musculus [19]): -0.12 °C | Activity (Mus musculus [20]): 10.75 | deltaT (Mus musculus [21]): -1.17 °C | half-life at 2.5 µM [22]: 33 min | deltaT [23]: 0.96 °C | deltaT [24]: 0 °C | deltaT [25]: 0.44 °C
